Compound activity deposited in PubChem BioAssay by Sanford-Burnham Center for Chemical Genomics.
In the library only some 2% were active in any assay of this set; here they are far more common.
Scp1 inh – Scp-1 (human) phosphatase inhibition. 0.88% of 340,000 active. inhibition, % at 20 µM. Q9GZU7. Recombinant Scp1, phosphopeptide, malachite green phosphate absorbance;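 active = inhibition above about 50% at 20 µM, limit read from the data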;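 note: plate controls were DMSO wells with enzyme for no effect and wells lacking enzyme for full effect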
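Times: enzyme reaction 45 min at room temperature, colour 5 min, stabilisation 30 min. Material: SCP-1 catalytic fragment, aa 76-261. Medium: Acidic Tris acetate buffer with magnesium and detergent. Signal: colorimetric free-phosphate detection, absorbance 630 nm. Read-out basis: % inhibition of SCP-1 phosphate liberation. Reagent: Phosphorylated 17-residue peptide substrate.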
LMPTP block – LMPTP (human) inhibition | 0.22% of 360,000 active | recombinant LMPTP-A, OMFP fluorogenic substrate, fluorescence intensity | AID 651560 | P24666 | inhibition, % at 20 µM;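 active = compounds that cut the enzyme signal by at least half of the control window in the single-dose screen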;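 note: plate controls were DMSO wells with enzyme plus substrate for no effect and substrate without enzyme for full effect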
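Test system: LMPTP-A phosphatase enzyme; input: 0.625 nM LMPTP-A final; reagent: OMFP substrate, 400 µM final; compound dosing: 20 µM single dose, 3% DMSO; incubation: 50 min dark incubation at room temperature; measured by: endpoint fluorescence intensity from OMFP dephosphorylation; measure: % inhibition relative to no-enzyme and uninhibited control wells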
STEP block – STEP (human) phosphatase inhibition; inhibition, % at 20 µM; recombinant STEP, OMFP fluorogenic substrate, fluorescence; 0.25% of 360,000 active; P54829;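 active = inhibition at 20 µM, scaled per plate between control wells, above about 37%, limit read from the data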;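 note: 0% = DMSO with enzyme and substrate and 100% = substrate only without enzyme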
Target sequence (P54829 whole entry, looked up): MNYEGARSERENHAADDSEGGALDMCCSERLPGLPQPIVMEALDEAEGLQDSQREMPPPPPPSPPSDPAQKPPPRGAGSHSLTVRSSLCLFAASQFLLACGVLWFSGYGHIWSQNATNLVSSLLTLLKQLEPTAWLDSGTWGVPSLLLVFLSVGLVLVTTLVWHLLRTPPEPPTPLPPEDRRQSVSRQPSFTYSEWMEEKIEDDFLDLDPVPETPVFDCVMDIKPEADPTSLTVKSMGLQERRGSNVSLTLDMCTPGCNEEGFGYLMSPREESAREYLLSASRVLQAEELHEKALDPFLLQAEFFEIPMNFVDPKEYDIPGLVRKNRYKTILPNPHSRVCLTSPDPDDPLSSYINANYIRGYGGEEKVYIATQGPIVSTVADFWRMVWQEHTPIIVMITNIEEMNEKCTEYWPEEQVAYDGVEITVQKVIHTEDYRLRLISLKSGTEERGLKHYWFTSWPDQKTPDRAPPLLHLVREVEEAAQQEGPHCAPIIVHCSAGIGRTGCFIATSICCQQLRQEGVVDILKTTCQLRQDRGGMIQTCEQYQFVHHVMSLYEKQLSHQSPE
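System: STEP (striatal-enriched tyrosine phosphatase) enzyme, cell-free; medium: Bis-Tris pH 6.0 buffer with DTT, detergent; dosing: 20 µM, 1% DMSO; times: reaction 20 min, ambient temperature; detection: fluorescence, 480/540 nm; read-out basis: normalized % inhibition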
Rpn11 block – blocks the human proteasome subunit Rpn11; human 26S proteasome, Ub4-pepOG fluorescence polarization; 20S core pre-blocked with epoxomicin; 0.59% of 360,000 active; O00487; AID 588493; inhibition, % at 20 µM;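 active = inhibition at 20 µM, scaled to each plate's controls, above about 33%, limit read from the data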
DNMT1 block – inhibitors of human DNMT1; P26358; DNMT1 molecular beacon, Hinp1I cleavage, fluorescence; inhibition (reported as % activation of signal), % at 10 µM; 0.83% of 360,000 active; AID 588458; in the data active = inhibition above about 50%
Scp-1 conf – confirmation of human Scp-1 phosphatase inhibitors; shares compounds with Scp1 inh; inhibition, % at 20 µM; AID 540281; 61% of 2,500 active; recombinant SCP-1 catalytic domain, phosphate release, malachite green absorbance;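 note: plate controls were DMSO with enzyme for no effect and buffer wells lacking enzyme for full effect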
Scp-1 MG ctr – colorimetric interference in Scp-1 counter-screen | shares compounds with Scp1 inh | Colorimetric interference counterscreen, malachite green absorbance 630 nm | apparent inhibition (interference), % at 20 µM | 2,500 tested, under 10 active | AID 540313;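 note: compounds added after enzyme reaction finished so only phosphate colour detection is probed; plate controls were DMSO wells with completed Scp-1 reaction for no effect and substrate wells lacking enzyme for full effect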
Scp-1 Tm shift – validation of human Scp-1 inhibitors by thermal shift binding. shares compounds with Scp1 inh. Recombinant SCP1, Sypro Orange thermal shift Tm. thermal shift relative to vanadate control, % at 40 µM. 25% of 1,500 active;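 active = substances whose mean melting-temperature shift, as a percentage of the reference inhibitor's shift, reaches about 5.3%, limit read from the data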;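 note: 0% = Tm of DMSO wells and 100% = Tm with sodium orthovanadate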
The depositor's hits bear a star; . = not tested or not shown.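 Rule for the calls, unless noted: active = inhibition of at least 30% at 20 µM; inactive = the rest.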

SMILES	Scp1 inh	LMPTP block	STEP block	Rpn11 block	DNMT1 block	Scp-1 conf	Scp-1 MG ctr	Scp-1 Tm shift
COc1cccc(NC(=O)CN(C)C(=O)CCc2nc3sc4c(c3c(=O)[nH]2)CCCC4)c1	21	3	5	24	7	.	.	.
CCN(CC(=O)Nc1ccc(NC(C)=O)cc1)C(=O)CCCc1c[nH]c2ccccc12	-5	0	4	-4	-5	.	.	.
CCC(CC)C(C(=O)NCc1ccccc1)N(C)Cc1ccc(Cl)c(Cl)c1 (stereo unspecified)	.	2	.	.	.	.	.	.
C[N+]1(CCOS(=O)C23CC4CC(CC(C4)C2)C3)CCOCC1 (stereo unspecified)	105*	-2	-3	0	0	-5	-7	.
O=C(Nc1nc2ccccc2s1)C1CCN(S(=O)(=O)c2cc([N+](=O)[O-])ccc2Cl)CC1	68*	7	7	-2	28	64*	-9	11*
COc1ccc2nc(COC(=O)c3cccs3)c(C(C)=O)[n+]([O-])c2c1	103*	0	-1	1	-3	1	-16	.
NS(=O)(=O)c1ccc(CCNC(=O)Cc2ccc(S(=O)(=O)N3CCCC3)s2)cc1	76*	4	6	5	10	74*	-14	0
O=C(N/N=C\C=C\c1ccc(Br)cc1)c1ccc2c(c1)OCO2	95*	57*	98*	116*	81*	94*	-4	-3
COc1ccc(-c2nnc(SCC(=O)NCc3ccco3)n2C)cc1	-8	0	0	-4	4	.	.	.
O=C(Nc1ccc(Br)cc1Cl)c1cnccn1	68*	0	2	12	48	55*	-23	8.8*
COC(=O)Cn1c(=O)c2c(n(Cc3ccccc3)c1=O)N/C(=C/c1ccc(Br)cc1)C2=O	107*	2	14	.	-3	57*	-15	12*
O=C(NCCc1ccccc1)C1CC(=O)N(CCc2ccccc2)C1 (stereo unspecified)	-1	-2	2	-3	-1	-2	-4	.
C/C(=N\NC(=O)c1cc(Br)ccc1O)c1cccs1	66*	-1	5	-4	5	69*	-7	-2
Cc1ccc(CNC(=O)Cn2ccc(NC(=O)OCc3ccccc3)nc2=O)o1	-8	-3	-2	-8	-2	-5	-11	.
C/C(=N\NC(=O)c1cc(Br)ccc1O)c1cccc(NC(=O)c2ccccc2F)c1	86*	4	9	-2	2	79*	-13	5.8*
OC[C@@H]1CN(C2CCCC2)C[C@H](n2cnc3c(NC4CC4)ncnc32)O1	.	-2	-1	-1	-2	.	.	.
COc1ccc(OC)c(/C=N/N(CCC#N)C2=NS(=O)(=O)c3ccccc32)c1	76*	0	-2	4	-4	-15	-16	.
O=C(Nc1ccccc1)Nc1nnc([C@H]2C[C@H](O)[C@@H](CO)O2)s1	.	4	-2	-1	3	.	.	.
O=C(N/N=C/c1ccc2ccccc2c1)c1ccc(COc2ccc3c(c2)CCC3)o1	102*	32	5	5	17	71*	-18	-21
O=C(NNC(=O)c1ccccc1F)c1ccc2nc[nH]c2c1	11	1	-3	0	1	.	.	.
COC(=O)C1CCN(C(=O)COC(=O)CNS(=O)(=O)c2ccc(SC)c([N+](=O)[O-])c2)CC1	74*	6	11	-10	24	43*	-21	-15
COC(=O)c1ccc(/C=N/NC(=O)c2cccc(F)c2)cc1	87*	-1	8	-4	0	48*	-18	-11
COc1ccc(NC(=O)c2cc(-c3cc(F)ccc3OCC3CCCO3)n[nH]2)cc1OC (stereo unspecified)	.	2	0	-1	10	.	.	.
C=CCn1c(SCc2nc3sc(C(=O)O)c(C)c3c(=O)[nH]2)nnc1-c1ccc(F)cc1	8	-2	-1	-3	8	.	.	.
NN1C(=O)/C(=C2/Sc3ccccc3N2CCCS(=O)(=O)O)SC1=S	84*	0	29	5	30	73*	2	-11
SMILES	Scp1 inh	LMPTP block	STEP block	Rpn11 block	DNMT1 block	Scp-1 conf	Scp-1 MG ctr	Scp-1 Tm shift
O=C(C=Cc1ccc2c(c1)OCO2)OCC=Cc1ccc2c(c1)OCO2	-16	2	4	3	-2	.	.	.
COCCCN(C(=O)c1cc(-c2ccco2)nc2ccccc12)c1c(N)n(Cc2ccccc2)c(=O)[nH]c1=O	64*	11	-1	-11	30	47*	-10	5.4*
Cc1ccc(NC(=O)c2ccc(Cl)c(S(=O)(=O)Nc3c(C)n(C)n(-c4ccccc4)c3=O)c2)cc1Cl	-4	4	2	2	-4	.	.	.
Cc1c(NS(=O)(=O)c2cc(C(=O)NCCN(C)C)ccc2Cl)c(=O)n(-c2ccccc2)n1C	73*	18	23	-8	26	37*	-11	-11
Cc1nn(Cc2ccccc2Cl)c(C)c1NC(=O)c1noc2c1CCCCC2	-8	-1	-3	-2	-2	.	.	.
Cc1cc(NC(=O)CSCC(=O)N(c2cccc(Cl)c2)C(C(=O)NC2CCCCC2)c2ccc(O)c(O)c2)no1 (stereo unspecified)	50*	-1	-2	-12	8	6	-15	.
Cc1c(C(=O)NCCN2CCOC2=O)oc2c(F)cccc12	1	-1	-2	-5	0	-19	-16	.
COc1cccc(NC(=O)C(C)Sc2nnc(C3CC3)n2C2CC2)c1 (stereo unspecified)	-5	-1	0	4	-2	.	.	.
CCC(C)c1ccccc1NC(=O)c1cccc(-n2cnnn2)c1 (stereo unspecified)	73*	0	-3	4	-4	-1	-10	.
Cn1c(=O)c(=O)n(C)c2cc(S(=O)(=O)CCC(=O)NCc3ccccc3)ccc21	71*	1	2	0	19	11	-13	.
CC[C@]1(C(=O)OC)[C@H]2C(=O)N(Cc3ccccc3)C(=O)[C@H]2[C@H]2CN=C(SCC3CC3)N21	54*	-2	1	-10	3	-2	-19	.
c1ccc2c(c1)OCCOCCOCCOCCOCCOc1ccccc1OCCOCCOCCO2	0	-1	0	4	-1	.	.	.
Cc1cc(C)cc(C(=O)NC(CC(N)=O)c2ccc(N3CCC(Cc4ccccc4)CC3)c([N+](=O)[O-])c2)c1 (stereo unspecified)	-4	3	-1	7	-8	.	.	.
CCOc1cc(/C=C/c2cccc[n+]2C)ccc1O	72*	-2	0	8	0	-12	-14	.
CN(C)c1ccc(C=c2c3ccccc3n3c2c2c([n+]3C)CCCC2)cc1	7	53*	5	-4	25	.	.	.
O=C(O)c1ccc(-n2c(-c3cc(-c4ccco4)[nH]n3)n[nH]c2=S)cc1	67*	-2	6	-15	43	69*	-8	-6
COc1c(S(=O)(=O)NCCCn2ccnc2)ccc(Cl)c1Cl	-6	-3	-1	-2	-2	.	.	.
